For data set [1], the system named is RBL-2H3. The data set can be described thus: Antiallergic activity in rat RBL2H3 cells assessed as inhibition of A23187-induced beta hexosaminidase release at 10 nM pretreated for 20 hrs followed by A23187 addition measured after 1 hr by p-NAG substrate based assay relative to control. Format: functional.
The test system of data set [2] is RBL-2H3. Kind of data set: Antiallergic activity in anti-DNP IgE-sensitized rat RBL2H3 cells assessed as inhibition of DNP-BSA-induced beta hexosaminidase release at 10 nM pretreated for 20 hrs followed by anti-DNP IgE-sensitization for 2 hrs and subsequent DNP-BSA addition measured after 1 hr by p-NAG substrate based assay relative to control. It is filed as functional.

The subject of data set [3] is Neutrophil. The data set can be described thus: Antiinflammatory activity in human neutrophils assessed as inhibition of fMLP/CB-induced elastase release pretreated for 5 mins followed by fMLP/CB stimulation using MeO-Suc-Ala-Ala-Pro-Val-p-nitroanilide as substrate. It is filed as functional, cell-based. The method, boiled down:
(§1)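 Elastase release from fMLF/cytochalasin B-activated human neutrophils, isolated from venous blood of healthy volunteers aged 20−30, measured with N-methoxysuccinyl-Ala-Ala-Pro-Val-p-nitroanilide as substrate. Pure compounds were tested at 0.3 to 10 μM. Results are IC50 or % inhibition at 10 μM relative to fMLF/CB control, mean ± SEM (n = 3−4).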

In data set [4] the test system is RBL-2H3. Kind of data set: Antiallergic activity in rat RBL2H3 cells assessed as inhibition of A23187-induced beta hexosaminidase release at 1 uM pretreated for 20 hrs followed by A23187 addition measured after 1 hr by p-NAG substrate based assay relative to control. Format: functional. The essentials:
(§2)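 Degranulation assay: RBL-2H3 cells were seeded at 2 × 10^4 cells/well overnight and exposed to compounds (1 to 400 μM) for 20 h. They were then activated with calcium ionophore A23187 (1 μM). Released β-hexosaminidase was quantified using p-NAG substrate and expressed as % inhibition relative to A23187 control, mean ± SD (n = 3).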

Data set [5] has as its system RBL-2H3. The data set can be described thus: Antiallergic activity in anti-DNP IgE-sensitized rat RBL2H3 cells assessed as inhibition of DNP-BSA-induced beta hexosaminidase release at 10 uM pretreated for 20 hrs followed by anti-DNP IgE-sensitization for 2 hrs and subsequent DNP-BSA addition measured after 1 hr by p-NAG substrate based assay relative to control. It is filed as functional. The essentials: (§3)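 RBL-2H3 cells in DMEM with 10% FBS at 37 °C and 5% CO2 were seeded at 3 × 10^4 cells/well overnight, then treated 20 h with compounds (1 to 400 μM). Cells were sensitized with anti-DNP IgE (1 μg/mL, at least 2 h) and challenged with DNP-BSA (100 ng/mL) for 1 h. β-Hexosaminidase was read with p-NAG substrate as % inhibition versus antigen control. Mean ± SD, n = 3.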

Data set [6] deals with RBL-2H3. The data set can be described thus: Antiallergic activity in anti-DNP IgE-sensitized rat RBL2H3 cells assessed as inhibition of DNP-BSA-induced beta hexosaminidase release at 200 uM pretreated for 20 hrs followed by anti-DNP IgE-sensitization for 2 hrs and subsequent DNP-BSA addition measured after 1 hr by p-NAG substrate based assay relative to control. It is filed as functional. The method, boiled down:
as §3

In data set [7] the test system is RBL-2H3. Kind of data set: Antiallergic activity in anti-DNP IgE-sensitized rat RBL2H3 cells assessed as inhibition of DNP-BSA-induced beta hexosaminidase release at 100 uM pretreated for 20 hrs followed by anti-DNP IgE-sensitization for 2 hrs and subsequent DNP-BSA addition measured after 1 hr by p-NAG substrate based assay relative to control. It is filed as functional. The method, boiled down:
as §3

Data set [8] in a line: Cytotoxicity against rat RBL2H3 cells assessed as cell viability at 400 uM after 24 hrs by MTT assay relative to control. It is filed as cell-based. The settings on record: RBL-2H3 cells, read-out: Activity. The method, boiled down: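 Viability of RBL-2H3 cells, cultured in DMEM with 10% FBS at 37 °C and 5% CO2, was determined by MTT after exposure to pure compounds at 400 μM. It is expressed as % of untreated control, mean ± SD (n = 3). Viability below 80% was classed as cytotoxic.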
(Formazan colour is commonly taken as a measure of viable cells.)

In data set [9] the test system is Neutrophil. Kind of data set: Anti-inflammatory activity in human neutrophils assessed as inhibition of fMLP/CB-induced superoxide anion generation at 10 uM pretreated for 5 mins followed by cytochalasin B addition for 3 mins and subsequent fMLP stimulation for 10 mins by superoxide dismutase inhibitable reduction of ferricytochrome c based spectrophotometric assay relative to control. It is filed as functional. The method, boiled down:
(§4)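 Human neutrophils isolated from venous blood of healthy adult volunteers (20−30 years), stimulated with fMLF/cytochalasin B. Superoxide anion was measured as ferricytochrome c reduction. Pure compounds were tested at 0.3 to 10 μM. IC50 was taken as the concentration giving 50% inhibition, and single-point values as % inhibition at 10 μM versus fMLF/CB control. Mean ± SEM, n = 3−4.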

The subject of data set [10] is RBL-2H3. The data set can be described thus: Antiallergic activity in anti-DNP IgE-sensitized rat RBL2H3 cells assessed as inhibition of DNP-BSA-induced beta hexosaminidase release at 1 uM pretreated for 20 hrs followed by anti-DNP IgE-sensitization for 2 hrs and subsequent DNP-BSA addition measured after 1 hr by p-NAG substrate based assay relative to control. It is filed as functional. The essentials: as §3

Data set [11] concerns Neutrophil. Kind of data set: Antiinflammatory activity in human neutrophils assessed as inhibition of fMLP/CB-induced elastase release at 10 uM pretreated for 5 mins followed by fMLP/CB stimulation using MeO-Suc-Ala-Ala-Pro-Val-p-nitroanilide as substrate relative to control. Format: functional. The essentials: as §1
Data set [12] concerns RBL-2H3. The data set can be described thus: Antiallergic activity in rat RBL2H3 cells assessed as inhibition of A23187-induced beta hexosaminidase release at 200 uM pretreated for 20 hrs followed by A23187 addition measured after 1 hr by p-NAG substrate based assay relative to control. It is filed as functional. The method, boiled down: as §2
In data set [13] the test system is RBL-2H3. The data set can be described thus: Antiallergic activity in rat RBL2H3 cells assessed as inhibition of A23187-induced beta hexosaminidase release at 100 uM pretreated for 20 hrs followed by A23187 addition measured after 1 hr by p-NAG substrate based assay relative to control. Format: functional. The method, boiled down: as §2
In data set [14] the test system is Neutrophil. Kind of data set: Anti-inflammatory activity in human neutrophils assessed as inhibition of fMLP/CB-induced superoxide anion generation pretreated for 5 mins followed by cytochalasin B addition for 3 mins and subsequent fMLP stimulation for 10 mins by superoxide dismutase inhibitable reduction of ferricytochrome c based spectrophotometric assay. Format: functional, cell-based. The method, boiled down: as §4

Data set [15] concerns RBL-2H3. The data set can be described thus: Antiallergic activity in rat RBL2H3 cells assessed as inhibition of A23187-induced beta hexosaminidase release at 10 uM pretreated for 20 hrs followed by A23187 addition measured after 1 hr by p-NAG substrate based assay relative to control. Format: functional. The essentials:
as §2

Data set [16] relates to RBL-2H3. The data set can be described thus: Antiallergic activity in rat RBL2H3 cells assessed as inhibition of A23187-induced beta hexosaminidase release at 400 uM pretreated for 20 hrs followed by A23187 addition measured after 1 hr by p-NAG substrate based assay relative to control. Format: functional. The method, boiled down:
as §2

In data set [17] the test system is RBL-2H3. The data set can be described thus: Antiallergic activity in anti-DNP IgE-sensitized rat RBL2H3 cells assessed as inhibition of DNP-BSA-induced beta hexosaminidase release at 400 uM pretreated for 20 hrs followed by anti-DNP IgE-sensitization for 2 hrs and subsequent DNP-BSA addition measured after 1 hr by p-NAG substrate based assay relative to control. It is filed as functional. The essentials:
as §3

Another data set concerns the target T1, Neutrophil elastase (Homo sapiens, UniProt P08246).
T1 sequence (P08246 whole entry): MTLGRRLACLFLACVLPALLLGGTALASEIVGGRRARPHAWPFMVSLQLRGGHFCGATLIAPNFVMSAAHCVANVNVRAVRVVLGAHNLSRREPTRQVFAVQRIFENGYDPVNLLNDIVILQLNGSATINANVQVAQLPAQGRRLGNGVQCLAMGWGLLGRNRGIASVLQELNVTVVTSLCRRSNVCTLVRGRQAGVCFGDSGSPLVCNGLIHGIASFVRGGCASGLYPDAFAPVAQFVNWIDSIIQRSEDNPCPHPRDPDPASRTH
The data set can be described thus: Inhibition of human neutrophil elastase using N-Methoxysuccinyl-Ala-Ala-Pro-Val-p-nitroanilid as substrate measured after 1 hr.

Data set [18] has as its system RBL-2H3. The data set can be described thus: Antiallergic activity in anti-DNP IgE-sensitized rat RBL2H3 cells assessed as inhibition of DNP-BSA-induced beta hexosaminidase release pretreated for 10 mins followed by DNP-BSA addition measured after 10 mins by p-NAG substrate based assay. Format: functional, cell-based.

For `C[C@@H]1C[C@H]2[C@@H]3CCC4=CC(=O)C=C[C@]4(C)[C@@]3(F)[C@@H](O)C[C@]2(C)[C@@]1(O)C(=O)CO` [DEXAMETHASONE], the inhibition at 0.01 µM in the data set on RBL-2H3 [1] is 80.7%; in the data set on RBL-2H3 [2] it was 79.7%.

`O=c1cc(-c2ccc(O)c(-c3c(O)cc4oc(-c5ccc(O)cc5)cc(=O)c4c3O)c2)oc2cc(O)cc(O)c12` [ROBUSTAFLAVONE]: the 50% inhibitory concentration (IC50) with Neutrophil [3] is 450 nM; in the data set with Neutrophil [14], 1010 nM; on Neutrophil elastase, 1330 nM. For the same compound, the figures for the inhibition at 1 µM with RBL-2H3 [4] and in the data set on RBL-2H3 [10] were 2.3% and 4%, respectively. The inhibition at 10 µM in the data set with RBL-2H3 [5] worked out at 3%; with Neutrophil [9] it was 105%; in the data set with Neutrophil [11], 103%; with RBL-2H3 [15] it was 5.3%. The inhibition at 200 µM stood at 3% with RBL-2H3 [6] and 2.7% with RBL-2H3 [12]. The inhibition at 100 µM in the data set with RBL-2H3 [7] came out at 2.7%; in the data set on RBL-2H3 [13], 6%. Besides, the viability at 24 h, 400 µM in data set [8] came to 92.3%. The inhibition at 400 µM with RBL-2H3 [16] turned out to be 45.3%; in the data set on RBL-2H3 [17], 49%.

For `COc1c2c(cc3c1C(=O)[C@H](O)[C@@H](c1ccccc1)O3)OCO2` (relative stereo), the IC50 in the data set on RBL-2H3 [18] is more than 100000 nM.

With `COc1cc(O)c2c(=O)c(-c3ccc(O)c(OC)c3)coc2c1`, the IC50 in the data set on Neutrophil [3] was more than 10000 nM; in the data set with RBL-2H3 [18] it was more than 100000 nM; in the data set with Neutrophil [14], more than 10000 nM. Also, the inhibition at 1 µM in the data set on RBL-2H3 [4] worked out at 0.3%; in the data set with RBL-2H3 [10], 2.3%. Moreover, the inhibition at 10 µM in the data set on RBL-2H3 [5] was determined as 1.3%; in the data set on Neutrophil [9] it was 48.9%; with Neutrophil [11] it was 27.1%; with RBL-2H3 [15] it was 1.7%. Also, the inhibition at 200 µM is 18% in the data set on RBL-2H3 [6] and 22.7% in the data set on RBL-2H3 [12]. Besides, the inhibition at 100 µM is 9% in the data set on RBL-2H3 [7] and 23.7% in the data set with RBL-2H3 [13]. In addition, the viability at 24 h, 400 µM in [8] turned out to be 69%.

On to `COc1cc(OC)c2c(c1)O[C@H](c1ccccc1)[C@@H](O)C2=O` (relative stereo), for which the concentration for half-maximal inhibition (IC50) in the data set with RBL-2H3 [18] is more than 100000 nM.

Regarding `O=c1cc(N2CCOCC2)oc2c(-c3ccccc3)cccc12` [LY-294002], the IC50 with Neutrophil [3] was found to be 3440 nM; with Neutrophil [14], 1250 nM. Moreover, the inhibition at 10 µM worked out at 96.5% in the data set on Neutrophil [9] and 71.5% with Neutrophil [11].

Regarding `O=c1cc(-c2ccc(O)c(-c3c(O)cc(O)c4c(=O)cc(-c5ccc(O)cc5)oc34)c2)oc2cc(O)cc(O)c12` [AMENTOFLAVONE], the values for the IC50 in the data set on Neutrophil [3], with Neutrophil [14] and on Neutrophil elastase were 750 nM, 1010 nM and 1270 nM, respectively. The values for the inhibition at 1 µM with RBL-2H3 [4] and with RBL-2H3 [10] were 2% and 4.7%, respectively. Moreover, the inhibition at 10 µM in the data set with RBL-2H3 [5] is 1.3%; with Neutrophil [9], 104%; with Neutrophil [11], 108%; with RBL-2H3 [15], 6.7%. The inhibition at 200 µM in the data set on RBL-2H3 [6] was 7.7%; in the data set on RBL-2H3 [12] it was 3.3%. Moreover, the inhibition at 100 µM was found to be 2.7% in the data set on RBL-2H3 [7] and 0% in the data set on RBL-2H3 [13]. Besides, the viability at 24 h, 400 µM in data set [8] stood at 97.7%. Further, the inhibition at 400 µM in the data set with RBL-2H3 [16] came to 42.3%; in the data set on RBL-2H3 [17], 50%.

Turning to `COc1c(O)cc(O)c2c1O[C@H](c1ccccc1)[C@@H](O)C2=O`, the 50% inhibitory concentration (IC50) in the data set with RBL-2H3 [18] is more than 100000 nM.

Usually inhibition stands for the relative decrease from the control value, in per cent. By IC50 is commonly meant the concentration at which inhibition is half-maximal.
